Source: PubChem BioAssay
Hits are enriched below; roughly 1.4% of the tested compounds scored in any of these assays.
hiPSC survival – enhancers of human iPSC single-cell survival; hiPSC single-cell survival, ATPlite luminescence; 100% = ROCK inhibitor wells, 0% = DMSO; survival enhancement, % at 20 µM; actives 0.044% (n = 360,000); AID 602274; in the data active = survival enhancement above about 18%;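 also: cells exposed to compounds for 16 hours before the ATP read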
PfGluPho inh – PfG6PD (Plasmodium falciparum) enzyme inhibition; PfGluPho enzyme, NADPH resazurin-diaphorase fluorescence; inhibition, % at 20 µM; actives 0.78% (n = 350,000);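 active = inhibition reaching at least a set limit at 20 µM in the primary screen, cut at about 59% in these data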
HKDC1 inh – blocks human hexokinase HKDC1 activity. Q2TB90. recombinant HKDC1, G6PDH/diaphorase resazurin coupled fluorescence. inhibition, % at 20 µM. actives 0.16% (n = 340,000). AID 493160;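 active = inhibition above about 35% when tested at 20 µM, limit read from the data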
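System: Recombinant HKDC1 hexokinase | Amount: HKDC1 at 5 µg/mL | Reagent: Glucose with 1 mM ATP | Doses: Single 20 µM dose | Incubation: Reaction time 90 min, room temperature, protected from light | Signal: Coupled resazurin fluorescence, excitation 525 nm, emission 613 nm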
APOBEC3A inh – human APOBEC3A DNA deaminase inhibition | P31941 | recombinant A3A, FAM/TAMRA ssDNA deamination fluorescence | inhibition, % at 20 µM | actives 0.41% (n = 330,000);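 active = at least 40% inhibition at 20 µM here, with at most 30% in a related deaminase screen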
Target sequence (P31941 whole entry, looked up): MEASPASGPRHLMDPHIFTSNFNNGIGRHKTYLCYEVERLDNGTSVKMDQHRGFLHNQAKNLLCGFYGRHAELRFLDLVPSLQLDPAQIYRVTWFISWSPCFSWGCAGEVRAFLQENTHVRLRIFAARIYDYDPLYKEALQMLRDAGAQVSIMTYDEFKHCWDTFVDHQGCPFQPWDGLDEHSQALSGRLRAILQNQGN
A3G deaminase – APOBEC3G (human) deaminase inhibition; Q9HC16; recombinant A3G, ssDNA deamination FAM/TAMRA fluorescence; inhibition, % at 20 µM; actives 0.28% (n = 330,000); AID 493012;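 active = inhibition of at least 40% at 20 µM, with no more than 30% in the related APOBEC3A deaminase screen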
Target sequence (Q9HC16 whole entry, looked up): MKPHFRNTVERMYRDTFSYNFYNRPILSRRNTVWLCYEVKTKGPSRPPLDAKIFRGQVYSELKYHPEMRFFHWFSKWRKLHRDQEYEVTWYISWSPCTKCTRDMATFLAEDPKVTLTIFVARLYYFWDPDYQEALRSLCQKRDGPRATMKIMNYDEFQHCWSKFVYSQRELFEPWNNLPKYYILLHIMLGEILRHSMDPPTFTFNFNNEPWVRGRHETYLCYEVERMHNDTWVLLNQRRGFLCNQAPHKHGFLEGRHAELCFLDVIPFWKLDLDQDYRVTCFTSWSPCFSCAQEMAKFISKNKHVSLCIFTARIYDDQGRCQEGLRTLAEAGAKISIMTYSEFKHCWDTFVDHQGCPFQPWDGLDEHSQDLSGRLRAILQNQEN
APOBEC3G confirm – APOBEC3G (human) deaminase inhibition, confirmed; shares compounds with A3G deaminase; recombinant A3G ssDNA deaminase, UDG/FAM-TAMRA fluorescence; inhibition, % at 20 µM; actives 72% (n = 890); AID 493152;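 active = inhibition reaching a set limit in any replicate at 20 µM, the limit being 80% of the first screen's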
UDG A3G counter – inhibits E. coli UDG, flagging false APOBEC3G inhibitors; shares compounds with A3G deaminase; UDG counterscreen, FAM/TAMRA oligo fluorescence; inhibition, % at 20 µM; 710 tested, under 10 active; AID 504715;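 active = compounds giving 40% or more inhibition at 20 µM in any one of the three replicates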;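 also: inhibitors lower the FAM signal released by uracil excision and alkaline cleavage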
Hits are given with their value; n = inactive; x = no result given; ! = not active in a repeat.

SMILES | hiPSC survival | PfGluPho inh | HKDC1 inh | APOBEC3A inh | A3G deaminase | APOBEC3G confirm | UDG A3G counter
CCn1c(=O)n(CC)c2cc(N3CCCC3)c(NC(=O)c3c(F)cccc3F)cc21 | n | n | n | n | n | x | x
O=C(NC1CCCCC1)C1c2ccccc2OCC(=O)N1CC(F)(F)F (stereo not drawn) | n | x | x | x | x | x | x
S=c1[nH]nc(COc2ccccc2)n1/N=C/c1ccco1 | n | n | n | n | 59 | 71 | n
CCCCCCNC(=O)N[C@H](C(=O)NCCC[C@H]1CN2C(=NC[C@H]2C)N1CCC(c1ccccc1)c1ccccc1)C(C)O (stereo partly drawn) | x | x | x | n | 78 | 73 | x
O=C(NNC(=O)c1cc(-c2ccncc2)nc2ccccc12)c1ccccc1O | n | n | n | n | n | x | x
COc1ccc(/C=N/n2c(-c3cc(C)[nH]n3)n[nH]c2=S)cc1 | n | n | n | n | 46 | 91 | n
CCOc1ccc(-c2nnc(NC(=O)Cc3cc(OC)c(OC)c(OC)c3)o2)cc1 | n | n | n | n | n | x | x
NC(=O)c1ccccc1NC(=O)CN1CCN(Cc2ccc(Cl)cc2Cl)CC1 | n | n | n | n | n | x | x
S=c1[nH]nc(-c2ccccn2)n1/N=C/c1ccc(Cl)c(Cl)c1 | n | n | n | n | 46 | 45 | n
CN(C)S(=O)(=O)c1cc(NC(=O)CN2CCN(c3ccc(O)cc3)CC2)ccc1Cl | n | n | n | n | 58 | n | n
S=c1nc(C2COc3ccccc3O2)[nH][nH]1 (stereo not drawn) | n | n | n | n | 52 | 71 | n
O=C(N/N=C/c1cccc(OC2CSC2)c1)c1ccccc1O | n | n | n | n | 73 | n | n
Cc1cc(Nc2ccccc2)nc2cc(O)ccc12 | n | n | n | n | n | x | x
CC(C)CSc1n[nH]c(=S)s1 | n | n | n | n | 42 | 90 | n
O=S(=O)(c1ccc(SCCO)nc1)N1CCOCC1 | n | n | n | n | n | x | x
C#CCOCCOCCOCCNc1nc(N2CCN(C(=O)[C@H](CCC(=O)O)n3cc(C(N)[C@H](C)CC)nn3)CC2)nc(N2CCN(C(=O)[C@H](Cc3cc4ccccc4[nH]3)n3cc(C(N)[C@H](C)CC)nn3)CC2)n1 (stereo partly drawn) | x | x | x | n | n | x | x
Cc1cc(=O)n2[nH]c(-c3ccsc3-n3c(C)ccc3C)cc2n1 | n | n | n | n | 43 | 44 | n
Cc1occc1C(=O)Nc1nnc(C(F)(F)F)s1 | n | n | n | n | n | x | x
N#CC1(NC(=O)COC(=O)c2ccccc2[N+](=O)[O-])CCCCC1 | n | n | n | n | n | x | x
Cc1ccc(CN2CC(C(=O)Nc3ccc4c(C)cc(=O)oc4c3)CC2=O)cc1 (stereo not drawn) | n | n | n | n | n | x | x
CCCCCC(=O)N1CC2(CC(c3cccc(NC(=O)[C@@H]4CCC(=O)N4)c3)=NO2)C[C@@H]1C(N)=O (stereo partly drawn) | n | n | n | n | n | x | x
Cc1ccc2c(c1)-c1c(ssc1=S)C(C)(C)N2C(=O)c1ccco1 | n | n | n | n | 42 | 55 | n
Cc1cc(=O)oc2cc(NC(=O)C3CCCC3)ccc12 | n | n | n | n | 57 | n | n
O=C(Nc1nc(-c2ccccn2)cs1)Nc1ccc(F)cc1F | n | n | n | n | 60 | 68 | n
C=C(C)C(=O)Nc1cccc(C2=NOC3(C2)C[C@@H](C(N)=O)N(C(=O)[C@H]2CCC(=O)N2)C3)c1 (stereo partly drawn) | n | n | n | n | 43 | 46 | n
SMILES | hiPSC survival | PfGluPho inh | HKDC1 inh | APOBEC3A inh | A3G deaminase | APOBEC3G confirm | UDG A3G counter
O=S(=O)(NCc1cccs1)c1ccccc1Cl | n | n | n | n | n | x | x
Cc1cc(-c2n[nH]c(=S)n2/N=C/c2cccs2)n[nH]1 | n | n | n | n | 60 | 92 | n
O=C(NC1CCCCCC1)c1ccc[nH]c1=S | n | n | n | n | 55 | 66 | n
CCCCN1C(=O)C(CC(=O)NC(c2ccccc2)c2ccccc2)CC(C(=O)N2CCCCCC2)=C1C (stereo not drawn) | n | x | x | x | x | x | x
O=[N+]([O-])c1ccccc1/C=N/n1c(-c2ccccc2)n[nH]c1=S | n | n | n | n | 51 | 81 | n
CC1(C)CC(=O)C=C(Nc2cccc(F)c2)C1 | n | n | n | n | n | x | x
Cc1cc(C)n(CCc2nc(-c3ccc(C)o3)cs2)n1 | n | n | n | n | 47 | 40 | x
O=C(Nc1ccc(Br)cc1)Nc1cnccn1 | n | n | n | n | n | x | x
Nn1c(Cc2cccc3ccccc23)n[nH]c1=S | n | n | n | n | 47 | 82 | n
Cc1cc(C)c(S(=O)(=O)/N=C2\C=C(NS(=O)(=O)c3ccccc3)C(=O)c3ccccc32)c(C)c1 | n | n | n | n | n | x | x
Cc1cc(OCC(=O)NCCN2CCOCC2)cc(C)c1Cl | n | n | n | n | 79 | n | n
COc1ccc(Cc2n[nH]c(=S)n2N)cc1OC | n | n | n | n | 61 | 58 | n
O=C(Cn1ccc(=O)[nH]c1=O)NCCO | n | n | n | n | n | x | x
S=c1[nH]nc(-c2ccco2)n1C1CCCCC1 | n | n | n | n | 44 | 84 | n
Cc1ccccc1C(=O)NCC(=O)NNC(=S)NC(=O)c1ccccc1 | n | n | n | n | 43 | n | n
CCn1c(CSc2nc3ccccc3s2)n[nH]c1=S | n | n | n | n | 47 | 59 | n
COc1ccccc1/C=c1\sc2nc(-c3ccco3)nn2c1=O | n | n | n | n | n | x | x
O=C(NC(c1ccccc1)c1ccc2ccccc2n1)C1CCN(Cc2ccc(Cl)c(Cl)c2)CC1 (stereo not drawn) | n | x | x | x | x | x | x
Cc1ccc(-c2csc(Nc3ccc(S(N)(=O)=O)cc3)n2)o1 | n | n | n | n | 52 | n | n
C=CCn1c(CSc2nc3ccccc3s2)n[nH]c1=S | n | n | n | n | 45 | 75 | n
Cc1ccccc1C(=O)NNC(=S)NC(=O)COc1ccccc1 | n | n | n | n | 44 | 64 | n
C=C(C)C(=O)Nc1cccc(C2=NOC3(C2)C[C@@H](C(N)=O)N(C(=O)c2ccc(OC)cc2)C3)c1 (stereo partly drawn) | n | n | n | n | 81 | 100 | x
S=c1[nH]nc(-c2ccccc2)n1/N=C/c1cccs1 | n | n | n | n | 44 | 58 | n
Oc1ccc(C(=S)N2CCN(Cc3ccccc3)CC2)cc1 | n | n | n | n | n | x | x
O=C(CC1Sc2ncnn2C1=O)Nc1ccc(Br)cc1 (stereo not drawn) | n | n | n | n | 41 | 70 | n
CCCN(Cc1cc2cc(OC)ccc2[nH]c1=O)C(=O)c1ccco1 | n | n | n | n | n | x | x
C=C(C)C(=O)Nc1cccc(C2=NOC3(C2)C[C@@H](C(N)=O)N(C(=O)CCCCC)C3)c1 (stereo partly drawn) | x | n | n | n | 86 | 94 | n
